Each block holds one compound with its values, some of them ahead of it.
Tests used:
[1] = Drug metabolism in PMA-stimulated mouse RAW264.7 cells assessed as auto-oxidation by measuring 4''-O-methyl-7-norcyclopentadione formation at 10 uM after 30 mins by LC-MS analysis; assay type: ADME, cell-based; details: raw264.7, 0.5 h
Outline: (§1)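 RAW264.7 cells grown in DMEM with 10% FBS, seeded at 400 000 cells/well and attached overnight. They got PMA (stimulated lines) or EtOH vehicle for 5 min, then the test compound at 10 μM for 30 min. Supernatants were extracted on HLB cartridges, eluted with MeOH, dried under N2 and redissolved in MeCN/H2O 1:1. Analysis was negative-ion ESI LC-MS/MS in SRM mode.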

[2] = Drug metabolism in PMA-stimulated mouse RAW264.7 cells assessed as auto-oxidation by measuring 7-Norcyclopentadione formation at 10 uM after 30 mins by LC-MS analysis; assay type: ADME, cell-based; details: raw264.7, 0.5 h; outline: as §1
[3] = Drug metabolism in pH 7.4 buffer containing 50% H218O assessed as auto-oxidation by measuring 7-Norcyclopentadione formation at 50 uM by LC-MS analysis
Outline: (§2)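 Oxygen-18 labelling in 200 μL of 20 mM NH4HCO3, pH 7.4, made with a 1:1 mix of H2O and H218O (97%). Curcumin was added at 50 μM and incubated 1 h at 37 °C. Aliquots went to negative-ion LC-MS without extraction.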

[4] = Drug metabolism in pH 7.4 buffer assessed as auto-oxidation by measuring 7-Norcyclopentadione formation at 50 uM by LC-MS analysis
[5] = Drug metabolism assessed as auto-oxidation by measuring 7-Norcyclopentadione formation at 50 uM by LC-MS analysis
[6] = Drug level in pH 7.4 buffer containing 50% H218O treated with curcumin at 50 uM by LC-MS analysis; assay type: physicochemical; details: pH 7.4, 50 µM; outline: as §2
[7] = Drug level in PMA-stimulated mouse RAW264.7 cells treated with curcumin at 10 uM after 30 mins by LC-MS analysis; assay type: ADME, cell-based; details: raw264.7, 0.5 h; outline: as §1
[8] = Drug level in mouse RAW264.7 cells treated with curcumin at 10 uM after 30 mins by LC-MS analysis; assay type: ADME, cell-based; details: raw264.7, 0.5 h; outline: as §1
[9] = Drug level treated with curcumin at 50 uM by LC-MS analysis; assay type: physicochemical
[10] = Drug metabolism in pH 7.4 buffer treated with curcumin at 50 uM by LC-MS analysis
[11] = Drug level treated with deuterated-demethoxy curcumin assessed as horseradish peroxidase-mediated oxidation at 50 uM after 1 hr in presence of H2O2 by LC-MS analysis; assay type: ADME; details: armoracia rusticana
Outline: (§3)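 HRP/H2O2 oxidation in 1 mL of 20 mM NH4OAc, pH 8, with 50 μM curcuminoid and 2.5 × 10−6 U horseradish peroxidase. H2O2 (40 μM) started the reaction, which ran 1 h at 37 °C. An aliquot was injected directly for negative-ion LC-MS.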

[12] = Drug level treated with demethoxy curcumin assessed as horseradish peroxidase-mediated oxidation at 50 uM after 1 hr in presence of H2O2 by LC-MS analysis; assay type: ADME; details: armoracia rusticana; outline: as §3
[13] = Drug metabolism assessed as horseradish peroxidase-mediated oxidation by measuring demethoxy-7-Norcyclopentadione formation at 50 uM after 1 hr in presence of H2O2 by LC-MS analysis; assay type: ADME; details: armoracia rusticana; outline: as §3
[14] = Drug metabolism assessed as horseradish peroxidase-mediated oxidation by measuring bisdemethoxy-7-Norcyclopentadione formation at 50 uM after 1 hr in presence of H2O2 by LC-MS analysis; assay type: ADME; details: armoracia rusticana; outline: as §3
[15] = Drug level in mouse RAW264.7 cells treated with 4'-O-methylcurcumin at 10 uM after 30 mins by LC-MS analysis; assay type: ADME, cell-based; details: raw264.7, 0.5 h; outline: as §1
[16] = Drug level in PMA-stimulated mouse RAW264.7 cells treated with 4'-O-methylcurcumin at 10 uM after 30 mins by LC-MS analysis; assay type: ADME, cell-based; details: raw264.7, 0.5 h; outline: as §1
[17] = Drug metabolism assessed as horseradish peroxidase-mediated oxidation by measuring deuterated-demethoxy-7-Norcyclopentadione formation at 50 uM after 1 hr in presence of H2O2 by LC-MS analysis; assay type: ADME; details: armoracia rusticana; outline: as §3

SMILES: COc1cc(/C=C/C(=O)/C=C(O)/C=C/c2ccc(OC)c(OC)c2)ccc1O
Drug metabolism [1]: Metabolite_Detected

SMILES: COc1cc(/C=C/C(=O)CC(=O)/C=C/c2ccc(O)c(OC)c2)ccc1O [CURCUMIN]
Drug metabolism [2]: Metabolite_Detected
Drug metabolism [3]: Metabolite detected
Drug metabolism [4]: Metabolite detected
Drug metabolism [5]: Metabolite detected

SMILES: COc1cc(/C=C/C(=O)CC(=O)/C=C/c2ccc(O)cc2)ccc1O
Drug metabolism [13]: Metabolite_Detected

SMILES: O=C(/C=C/c1ccc(O)cc1)CC(=O)/C=C/c1ccc(O)cc1 [BISDEMETHOXYCURCUMIN]
Drug metabolism [14]: Metabolite_Notdetected

SMILES: [2H]c1c([2H])c(/C=C/C(=O)CC(=O)/C=C/c2ccc(O)c(OC)c2)c([2H])c([2H])c1O
Drug metabolism [17]: Metabolite_Detected

Further lines, with some results ahead:

Drug metabolism [6]: Metabolite_Detected
Drug metabolism [7]: Metabolite_Detected
Drug metabolism [8]: Metabolite_Detected
Drug metabolism [9]: Metabolite_Detected
SMILES: COc1cc(C(O)C2C(=O)C=C(O)C2c2ccc(O)c(OC)c2)ccc1O (configuration not stated)
Drug metabolism [10]: Metabolite detected

Drug metabolism [11]: Metabolite_Detected
SMILES: [2H]c1c([2H])c(C(O)C2C(=O)C=C(O)C2c2ccc(O)c(OC)c2)c([2H])c([2H])c1O (configuration not stated)

Drug metabolism [12]: Metabolite_Detected
SMILES: COc1cc(C2C(O)=CC(=O)C2C(O)c2ccc(O)cc2)ccc1O (configuration not stated)

Drug metabolism [15]: Metabolite_Detected
Drug metabolism [16]: Metabolite_Detected
SMILES: COc1cc(C2C(O)=CC(=O)C2C(O)c2ccc(OC)c(OC)c2)ccc1O (configuration not stated)

Source: ChEMBL document CHEMBL4382272, “A Curcumin Degradation Product, 7-Norcyclopentadione, Formed by Aryl Migration and Loss of a Carbon from the Heptadienedione Chain” (J Nat Prod, 2018)
